Results as given in ChEMBL document CHEMBL4118256, “Second Generation of Mannich Base-Type Derivatives with in Vivo Activity against Trypanosoma cruzi” (J Med Chem, 2018).
The source made the active and inactive calls. The rule behind the calls is not given here.

Columns and labels:
Trypanosoma cruzi [1] = test: Trypanocidal activity against Trypanosoma cruzi TINF/CH/1956/Tulahuen DTU 6 epimastigotes after 48 hrs by resazurin dye based assay; assay type: functional, organism-based; details: TINF/CH/1956/Tulahuen DTU 6, 48 h
Method in brief: (§1)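 Exponential-phase epimastigotes were seeded at 5×10^5 mL^-1 with compounds at 100–0.2 µM (DMSO 0.01% v/v) at 28 °C. After 48 h, resazurin was added for another 24 h. SDS was then added and absorbance read at 570 and 600 nm.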

[2] = biological target: Superoxide dismutase [Cu-Zn] (Homo sapiens, UniProt P00441); test: Inhibition of human erythrocyte CuZn-SOD by UV-Visible spectrophotometric method
Method in brief: (§2)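 SOD activity of parasite Fe-SOD and human CuZn-SOD was measured spectrophotometrically by the Beyer and Fridovich method, with compounds at 1–100 µM. Values are averages of three rate determinations; IC50 was obtained by linear regression and differences were tested by Newman-Keuls.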

Trypanosoma cruzi [3] = test: Trypanocidal activity against Trypanosoma cruzi IRHOD/CO/2008/SN3 DTU 1 trypamastigotes derived from infected Balb/c albino mouse after 24 hrs by resazurin dye based assay; assay type: functional, organism-based; details: IRHOD/CO/2008/SN3 DTU 1, 24 h
Method in brief: (§3)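 Bloodstream trypomastigotes taken from mice at peak parasitaemia were seeded at 2×10^6 mL^-1 in RPMI with 10% FBS. Compounds were added at 50–0.2 µM and incubated 24 h at 37 °C, 5% CO2, then with resazurin for 4 h. SDS was added and absorbance read at 570/600 nm. IC50 was fitted; triplicate, four separate determinations.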

Trypanosoma cruzi [4] = test: Antitrypanosomal activity against Trypanosoma cruzi MHOM/Pe/2011/Arequipa DTU 5 epimastigotes assessed as reduction in mitochondrial membrane potential at IC25 after 72 hrs by Rho123 staining based flow cytometry relative to control; assay type: functional; set-up: scale not given: the % may be the effect or the level left
Method in brief: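 Arequipa epimastigotes were exposed at IC25 for 72 h, then labelled with Rhodamine 123 and analysed by flow cytometry. Result is % alteration in mitochondrial membrane potential versus untreated control.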

Trypanosoma cruzi [5] = test: Trypanocidal activity against Trypanosoma cruzi IRHOD/CO/2008/SN3 DTU 1 epimastigotes after 48 hrs by resazurin dye based assay; assay type: functional, organism-based; details: IRHOD/CO/2008/SN3 DTU 1, 48 h; method in brief: as §1
Superoxide dismutase = biological target: T1, Superoxide dismutase (Trypanosoma cruzi (strain CL Brener), UniProt Q4DCQ3); test: Inhibition of Trypanosoma cruzi MHOM/Pe/2011/Arequipa DTU 5 epimastigotes Fe-SOD by UV-Visible spectrophotometric method; method in brief: as §2
T1 sequence (Q4DCQ3 whole entry): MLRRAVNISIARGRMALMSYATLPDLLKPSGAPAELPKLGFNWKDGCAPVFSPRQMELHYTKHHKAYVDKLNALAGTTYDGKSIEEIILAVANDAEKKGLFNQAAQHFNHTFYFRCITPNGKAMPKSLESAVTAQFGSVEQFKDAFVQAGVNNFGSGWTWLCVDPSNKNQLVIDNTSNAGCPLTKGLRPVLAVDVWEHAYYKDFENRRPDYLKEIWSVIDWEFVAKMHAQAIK

Trypanosoma cruzi [6] = test: Antitrypanosomal activity against Trypanosoma cruzi MHOM/Pe/2011/Arequipa DTU 5 trypamastigotes infected in Balb/c mouse assessed as reduction in Ig-G level in serum at 100 mg/kg, po once daily for 5 consecutive days starting from day 75 post infection measured on day 81 post infection by ELISA; assay type: functional, organism-based
Trypanosoma cruzi [7] = test: Trypanocidal activity against Trypanosoma cruzi TINF/CH/1956/Tulahuen DTU 6 amastigotes infected in African green monkey Vero cells after 72 hrs by Giemsa-staining based microscopic assay; assay type: functional, organism-based; details: TINF/CH/1956/Tulahuen DTU 6, Vero
Method in brief: (§4)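 Vero cells were seeded at 1×10^4/well on coverslips. After 24 h they were infected with culture-derived trypomastigotes (MOI 1:10, 24 h), then washed. Compounds were added at 100–0.2 µM (DMSO 0.01% v/v) for 72 h at 37 °C, 5% CO2. Slides were methanol-fixed and Giemsa-stained; amastigotes and infected cells were counted over 500 host cells. IC50 was derived by curve fitting; triplicate wells, four separate determinations.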

Trypanosoma cruzi [8] = test: Trypanocidal activity against Trypanosoma cruzi IRHOD/CO/2008/SN3 DTU 1 amastigotes infected in African green monkey Vero cells after 72 hrs by Giemsa-staining based microscopic assay; assay type: functional, organism-based; details: IRHOD/CO/2008/SN3 DTU 1, Vero; method in brief: as §4
[9] = biological target: T2, Superoxide dismutase (Trypanosoma cruzi (strain CL Brener)) (UniProt Q4DCQ3); test: Inhibition of Trypanosoma cruzi MHOM/Pe/2011/Arequipa DTU 5 epimastigotes Fe-SOD at 50 uM by UV-Visible spectrophotometric method relative to control; method in brief: as §2
T2 sequence (whole entry): T1 sequence (Q4DCQ3 whole entry)

Mus musculus [10] = test: Toxicity in Balb/c mouse assessed as reduction in body mass at […], po once daily for 5 consecutive days starting from day 75 post infection relative to control; assay type: organism-based; set-up: scale not given: the % may be the effect or the level left; details: in vivo
Method in brief: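 Infected female BALB/c mice, six per group, received oral doses of 20 mg·kg^-1/day for 5 consecutive days (total 100 mg·kg^-1) in 5% DMSO/0.5% HPMC vehicle, from day 10 or day 75 pi. Body mass and deaths were monitored during and after treatment.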

Trypanosoma cruzi [11] = test: Trypanocidal activity against Trypanosoma cruzi TINF/CH/1956/Tulahuen DTU 6 trypamastigotes derived from infected Balb/c albino mouse after 24 hrs by resazurin dye based assay; assay type: functional, organism-based; details: TINF/CH/1956/Tulahuen DTU 6, 24 h; method in brief: as §3
[12] = Selectivity index, ratio of IC50 for African green monkey Vero cells to IC50 for Trypanosoma cruzi MHOM/Pe/2011/Arequipa DTU 5 amastigotes infected in African green monkey Vero cells; assay type: toxicity; details: read-out: Ratio IC50
Method in brief: (§5)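 SI is Vero IC50 divided by the IC50 for the stated parasite form. For Vero cytotoxicity, cells were seeded at 1.25×10^4 mL^-1 with compounds at 1000–1 µM, incubated 48 h, then given resazurin for a further 24 h (72 h total), with absorbance read at 570/600 nm. Triplicate, four determinations.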

Mus musculus [13] = test: Hepatotoxicity in Balb/c mouse infected with Trypanosoma cruzi MHOM/Pe/2011/Arequipa DTU 5 trypamastigotes assessed as change in total bilirubin level at […], po once daily for 5 consecutive days starting from day 75 post infection measured on day 127 post infection by biochemical analysis relative to control; assay type: toxicity, organism-based; details: in vivo
Trypanosoma cruzi [14] = test: Trypanocidal activity against Trypanosoma cruzi MHOM/Pe/2011/Arequipa DTU 5 amastigotes infected in African green monkey Vero cells assessed as reduction in infected cells after 72 hrs by Giemsa-staining based microscopic assay; assay type: functional, organism-based; details: MHOM/Pe/2011/Arequipa DTU 5, Vero
Method in brief: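 Infected Vero cell cultures were exposed for 72 h to a range of concentrations. Infected cells were counted microscopically on Giemsa-stained preparations and expressed relative to infected untreated controls. Values are means of three separate determinations; IC50 was derived by curve fitting.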

Vero = test: Cytotoxicity against African green monkey Vero cells assessed as reduction in cell viability after 72 hrs by resazurin dye based assay; details: Chlorocebus sabaeus
Method in brief: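 Vero monkey kidney cells grown at 37 °C, 5 % CO2, in RPMI with 10 % heat-inactivated FBS. Seeded at 1.25 × 10^4 mL-1 with compound at 1000 to 1 µM (DMSO 0.01 % v/v). After 48 h, resazurin added for a further 24 h, then SDS. Absorbance read at 570/600 nm. IC50 from triplicates in four separate determinations.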

[15] = Selectivity index, ratio of IC50 for African green monkey Vero cells to IC50 for Trypanosoma cruzi IRHOD/CO/2008/SN3 DTU 1 epimastigotes; assay type: toxicity; details: read-out: Ratio IC50; method in brief: as §5
[16] = Selectivity index, ratio of IC50 for African green monkey Vero cells to IC50 for Trypanosoma cruzi TINF/CH/1956/Tulahuen DTU 6 epimastigotes; assay type: toxicity; details: read-out: Ratio IC50; method in brief: as §5

Sequence of Superoxide dismutase [Cu-Zn] (P00441 whole entry): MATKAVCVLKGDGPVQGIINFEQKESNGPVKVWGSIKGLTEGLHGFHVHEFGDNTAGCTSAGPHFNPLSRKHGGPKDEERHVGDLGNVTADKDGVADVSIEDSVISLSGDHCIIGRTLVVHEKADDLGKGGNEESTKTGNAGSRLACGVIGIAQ

Row | Structure (SMILES) | IC50 (Trypanosoma cruzi [1]) [µM] | IC50 [2] [µM] | IC50 (Trypanosoma cruzi [3]) [µM] | Activity (Trypanosoma cruzi [4]) [%] | IC50 (Trypanosoma cruzi [5]) [µM] | IC50 (Superoxide dismutase) [µM] | Activity (Trypanosoma cruzi [6]) | IC50 (Trypanosoma cruzi [7]) [µM] | IC50 (Trypanosoma cruzi [8]) [µM] | inhibition [9] [%] | Activity (Mus musculus [10]) [%] | IC50 (Trypanosoma cruzi [11]) [µM] | selectivity ratio [12] | Activity (Mus musculus [13]) [%] | IC50 (Trypanosoma cruzi [14]) [µM] | IC50 (Vero) [µM] | selectivity ratio [15] | selectivity ratio [16]
1 | COc1ccc(C(=O)CCN2CCN(c3ccc(F)cc3)CC2)cc1 | 1.8 | 146 | 1.4 | 25.6 | 2 | 7.8 | inactive | 1.6 | 3.1 | 100 | > 10 | 1.2 | 88.7 | < 10 | 1.9 | 55 | 27.9 | 30.2
2 | COc1ccc(C(=O)CCN2CCN(c3ccc(Cl)cc3)CC2)cc1 | 7.3 | 100 | 3.9 | 27.4 | 6.3 | 6.5 | inactive | 3.8 | 5.8 | 100 | > 10 | 2.9 | 82.4 | < 10 | 6.4 | 300 | 47.8 | 40.9
3 | COc1ccc(C(=O)CCN2CCN(c3ccc([N+](=O)[O-])cc3)CC2)cc1 | 37.4 | > 100 | 3.1 | 76.3 | 22 | 5 | inactive | 33.6 | 30.5 | 100 | > 10 | 14.5 | 20 | < 10 | 47.9 | 587 | 26.7 | 15.7
4 | O=C(Cn1ccnc1[N+](=O)[O-])NCc1ccccc1 [BENZNIDAZOLE] | 19.7 |  |  | 35.4 |  |  |  | 10 |  |  |  | 15.1 |  |  | 15.1 | 23.2 |  | 
